One assay relates to A549. Briefly: Inhibitory activity against A549 lung adenocarcinoma cell line. The format is functional, cell-based. The settings on record: Homo sapiens. The method, boiled down: (§1)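 Cells grown in RPMI 1640 with 2 mM L-glutamine and 10% fetal calf serum, 37 °C, 5% CO2. Seeded at 5 × 10³ per well, 24 h adherence, then drug 0.1 nM–100 μM final (n = 8; DMSO stocks, dilutions in medium) for 72 h.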

The test system of assay [1] is Panel NCI-60 (60 carcinoma cell lines). Briefly: In vitro mean growth inhibitory activity against 60-cell panel. The format is functional. Conditions: Homo sapiens.
The test system is the same in assay [2]. Briefly: In vitro mean growth lethal concentration against 60-cell panel. Type of assay: functional. Conditions: Homo sapiens, read-out: Mean LC50.
Assay [3] shares this test system. The experiment in a line: In vitro mean growth lethal concentration in colon subpanel against 60-cell panel. The format is functional. The settings on record: Homo sapiens, read-out: Mean LC50.
Assay [4] has the same test system. Briefly: In vitro mean growth lethal concentration in renal subpanel against 60-cell panel. The format is functional. Conditions: Homo sapiens, read-out: Mean LC50.
For a further assay, the system named is ACHN. Briefly: In vitro lethal concentration against most sensitive ACHN cell line. The format is functional. The settings on record: Homo sapiens, read-out: LC50 (the source's name).
For assay [5], the system named is HCT-116. Briefly: In vitro lethal concentration against most sensitive colon HCT116 cell line. Type of assay: functional. The settings on record: Homo sapiens, read-out: LC50 (the source's name).
The next assay concerns SW-620. Briefly: In vitro lethal concentration against least sensitive colon SW-620 cell line. Conditions: Homo sapiens, read-out: LC50 (the source's name). Type of assay: functional.
Assay [6] concerns HCT-116. The experiment in a line: Inhibitory activity against HCT116 colon cancer cell line. Type of assay: functional, cell-based. Conditions: Homo sapiens. In outline: as §1
The subject of the next assay is HT-29. Briefly: Inhibitory activity against HT-29 colon cancer cell line. The format is functional, cell-based. Conditions: Homo sapiens. In outline:
as §1

Another assay deals with MCF7. Briefly: Inhibitory activity against MCF-7 mammary carcinoma cell line. The format is functional, cell-based. The settings on record: Homo sapiens. In outline: as §1
Another assay concerns MDA-MB-468. Briefly: Inhibitory activity against MDA-468 mammary carcinoma cell line. Conditions: Homo sapiens. Type of assay: functional, cell-based. The method, boiled down:
as §1

One may read the IC50 as the concentration that inhibits the measured activity by half. The low end stands for greater potency in that assay, the high end for weaker potency in that assay. One may read the GI50 as the concentration giving 50% growth inhibition. Read a low GI50 as greater sensitivity of the cells. Take `O=C1C=CC(O)(c2cc3ccccc3o2)C=C1`: the IC50 with A549 was 2.3 µM; in the assay on HCT-116 [6], 0.16 µM; with HT-29 it was 0.42 µM. In assay [1], the concentration for 50% growth inhibition (GI50) worked out at 0.52 µM. Moreover, the CC50 was 7.24 µM in assay [2]; 3.66 µM in assay [3]; 2.4 µM in assay [4]; 1 µM in the assay on ACHN; 0.6 µM in the assay with HCT-116 [5]; more than 100 µM with SW-620.

With `O=C1/C(=C\c2ccccc2)CC(O)(c2nc3ccccc3s2)C/C1=C/c1ccccc1` (stereo unspecified), in assay [1], the GI50 is 2.69 µM. Further, the CC50 in assay [2] was 47.9 µM; in assay [3], 17.4 µM; in [4], 37.2 µM; in the assay on ACHN, 30.9 µM; with HCT-116 [5], 5.37 µM; in the assay on SW-620 it was more than 100 µM.

For `COC1(c2nc3ccc(F)cc3s2)C=CC(=NS(=O)(=O)c2ccc(C)cc2)C=C1` (stereo unspecified), the GI50 in assay [1] came to 1.74 µM. The CC50 is 30.2 µM in [2]; 25.6 µM in [3]; 19.1 µM in assay [4]; more than 100 µM in the assay on ACHN; 5.25 µM with HCT-116 [5]; more than 100 µM in the assay with SW-620.

For the molecule `O=C1C=CC(O)(c2cc3ccccc3s2)c2ccccc21` (stereo unspecified), the concentration for 50% growth inhibition (GI50) in [1] is 2.29 µM. For the same molecule, the CC50 in assay [2] was 70.8 µM; in [3], more than 100 µM; in assay [4], more than 100 µM; in the assay on ACHN it was more than 100 µM; in the assay on HCT-116 [5] it was more than 100 µM; in the assay on SW-620 it was more than 100 µM.

`Oc1ccc(-c2nc3ccccc3s2)cc1`: in assay [1], halving of growth (GI50) required 33.9 µM. In addition, the CC50 (in assay [2]; in assay [3]; in assay [4]; in the assay on ACHN; in the assay with HCT-116 [5]; in the assay with SW-620) was more than 100 µM each time. Further, the IC50 in the assay with MCF7 was determined as 69.4 µM; with MDA-MB-468, 0.4 µM.

Regarding `O=C1C=CC(O)(c2ccccc2)C=C1`, the GI50 in assay [1] stood at 2.29 µM. For the same molecule, the CC50 in [2] was determined as 21.9 µM; in [3] it was 10.6 µM; in [4], 16.7 µM; in the assay on ACHN, 5.5 µM; with HCT-116 [5] it was 6.31 µM; in the assay with SW-620, 51.3 µM. The IC50 in the assay with HCT-116 [6] was 2.22 µM; in the assay on HT-29 it was 3.63 µM.

The molecule `COC1(c2nc3c(F)cccc3s2)C=CC(=NS(=O)(=O)c2ccc(C)cc2)C=C1` (stereo unspecified) yielded a GI50 in assay [1] of 2.57 µM. Moreover, the CC50 in [2] was found to be 27.5 µM; in assay [3] it was 26.9 µM; in assay [4] it was 14.4 µM; with ACHN it was 7.59 µM; with HCT-116 [5], 57.5 µM; in the assay on SW-620 it was 67.6 µM.

With `O=C1C=CC(O)(c2cc3ccccc3s2)C=C1`, the results for the half-inhibitory concentration (IC50) with A549, with HCT-116 [6] and in the assay on HT-29 were 2.43 µM, 0.17 µM and 0.55 µM, respectively. The molecule also gave a GI50 in [1] of 0.25 µM. The CC50 in [2] is 5.75 µM; in assay [3], 1.69 µM; in assay [4] it was 1.4 µM; in the assay with ACHN it was 0.33 µM; with HCT-116 [5], 0.6 µM; in the assay with SW-620, more than 100 µM.

Turning to `O=C1C=CC(O)(c2cc3ccccc3o2)c2ccccc21` (stereo unspecified), in [1], the concentration for 50% growth inhibition (GI50) is 0.74 µM. Further, the CC50 in assay [2] is 7.76 µM; in assay [3], 7.76 µM; in [4], 6.48 µM; in the assay on ACHN, 5.75 µM; with HCT-116 [5] it was 4.9 µM; in the assay on SW-620, 3.55 µM.

With `O=C1C=CC(O)(c2cnc3ccccc3c2)C=C1`, the GI50 in assay [1] came out at 1.07 µM. The CC50 is 15.8 µM in assay [2]; 15.8 µM in assay [3]; 9.66 µM in [4]; 15.1 µM in the assay with ACHN; 4.26 µM in the assay on HCT-116 [5]; more than 100 µM in the assay with SW-620. Further, the 50% inhibitory concentration (IC50) in the assay with HCT-116 [6] turned out to be 0.72 µM; in the assay with HT-29 it was 0.97 µM; with MCF7, 0.77 µM; in the assay on MDA-MB-468 it was 1.7 µM.

As to `O=C1C=CC(O)(c2ccccn2)C=C1`, the GI50 in assay [1] was found to be 1.91 µM. For the same molecule, the CC50 in [2] was 20.4 µM; in assay [3] it was 6.9 µM; in [4] it was 11.3 µM; with ACHN it was 8.91 µM; with HCT-116 [5], 5.24 µM; in the assay on SW-620 it was more than 100 µM. In addition, the half-inhibitory concentration (IC50) was 0.55 µM with HCT-116 [6], 0.46 µM with HT-29, 0.72 µM in the assay with MCF7 and 1.5 µM in the assay with MDA-MB-468.

`O=C1C=CC(O)(c2nc3ccccc3o2)C=C1`: the half-maximal inhibitory concentration (IC50) with A549 worked out at 2.33 µM; with HCT-116 [6], 0.18 µM; in the assay on HT-29, 0.29 µM; in the assay with MCF7, 0.39 µM; in the assay with MDA-MB-468 it was 0.35 µM. In assay [1], this molecule had a 50% growth inhibitory concentration (GI50) of 0.46 µM. For the same molecule, the CC50 in assay [2] is 7.08 µM; in assay [3], 1.13 µM; in [4], 1.64 µM; in the assay with ACHN it was 4.9 µM; with HCT-116 [5], 0.87 µM; in the assay on SW-620, more than 100 µM.

In assay [1], `O=C1CCC(O)(c2nc3ccccc3s2)CC1` gave a GI50 of more than 100 µM. The CC50 (in assay [2]; in assay [3]; in [4]; in the assay with ACHN; in the assay on HCT-116 [5]; in the assay on SW-620) was more than 100 µM throughout.

On to `COC1(c2nc3ccccc3s2)C=CC(=NS(=O)(=O)c2ccc(C)cc2)C=C1` (stereo unspecified), for which the GI50 in [1] came out at 15.5 µM. Besides, the CC50 in [2] was 83.2 µM; in assay [3], more than 100 µM; in assay [4], more than 100 µM; with ACHN, more than 100 µM; in the assay with HCT-116 [5], 44.7 µM; in the assay with SW-620, more than 100 µM.

`COc1ccc2nc(C3(OC)C=CC(=NS(=O)(=O)c4ccc(C)cc4)C=C3)sc2c1` (stereo unspecified) gave a GI50 in assay [1] of 1.91 µM. The CC50 in assay [2] came to 18.6 µM; in [3], 13.2 µM; in assay [4], 11.2 µM; in the assay with ACHN it was 8.32 µM; in the assay with HCT-116 [5] it was 5.01 µM; in the assay with SW-620, 77.6 µM.

As for `COC1(c2nc3ccc(C)cc3s2)C=CC(=NS(=O)(=O)c2ccc(C)cc2)C=C1` (stereo unspecified), in assay [1], it took 1.2 µM to inhibit growth by half (GI50). Also, the CC50 in assay [2] came to 19.5 µM; in assay [3], 9.92 µM; in assay [4], 10.6 µM; in the assay with ACHN it was 6.92 µM; with HCT-116 [5], 1.78 µM; in the assay on SW-620 it was 95.5 µM.

In [1], `O=C1C=CC(O)(c2nc3ccccc3s2)C(Cl)=C1` (stereo unspecified) yielded a GI50 of 0.46 µM. Further, the CC50 in assay [2] was 6.31 µM; in assay [3] it was 2.31 µM; in assay [4] it was 1.8 µM; in the assay on ACHN, 0.58 µM; in the assay with HCT-116 [5], 0.68 µM; with SW-620, more than 100 µM.

As for `O=C1C=CC(O)(c2nccs2)C=C1`, the concentration for 50% growth inhibition (GI50) in assay [1] is 1.35 µM. For the same molecule, the CC50 amounted to 14.5 µM in assay [2]; 14.5 µM in assay [3]; 9.17 µM in assay [4]; 7.94 µM in the assay on ACHN; 4.9 µM with HCT-116 [5]; 26.3 µM in the assay on SW-620. For the same molecule, the concentration for half-maximal inhibition (IC50) stood at 0.62 µM in the assay on HCT-116 [6] and 0.72 µM in the assay on HT-29.

Consider `O=C1C=CC(O)(c2ccc3ccccc3c2)C=C1`, for which growth in assay [1] was halved (GI50) at 0.81 µM. Besides, the CC50 is 11.7 µM in assay [2]; 6.58 µM in assay [3]; 4.68 µM in [4]; 7.76 µM in the assay on ACHN; 4.47 µM in the assay with HCT-116 [5]; more than 100 µM in the assay with SW-620. For the same molecule, the 50% inhibitory concentration (IC50) with HCT-116 [6] was found to be 0.82 µM; with HT-29 it was 2.5 µM; with MCF7 it was 1.3 µM; with MDA-MB-468 it was 1.4 µM.

As for `CC1=CC(O)(c2nc3ccccc3s2)C=C(C)C1=O`, the GI50 in assay [1] was found to be 38.2 µM. In addition, the CC50 (in [2]; in assay [3]; in assay [4]; in the assay with ACHN; in the assay with HCT-116 [5]; in the assay with SW-620) was more than 100 µM throughout.

Take `O=C1C=CC(O)(c2cccs2)C=C1`: the concentration for 50% growth inhibition (GI50) in [1] was determined as 1.78 µM. The CC50 in [2] was 30.9 µM; in [3], 32.5 µM; in assay [4] it was 14.4 µM; in the assay on ACHN it was 35.5 µM; in the assay with HCT-116 [5], 5.89 µM; with SW-620, more than 100 µM. Also, the IC50 stood at 0.66 µM in the assay with HCT-116 [6], 1.25 µM in the assay on HT-29, 0.57 µM in the assay on MCF7 and 0.72 µM with MDA-MB-468.

Consider `O=C1C=CC(O)(c2cccc3ccccc23)C=C1`, for which the GI50 in assay [1] was found to be 1.82 µM. For the same molecule, the CC50 in assay [2] was 25.7 µM; in [3] it was 12.2 µM; in assay [4] it was 17 µM; in the assay with ACHN, 13.2 µM; in the assay on HCT-116 [5] it was 5.37 µM; in the assay on SW-620, more than 100 µM. In addition, the IC50 in the assay on HCT-116 [6] worked out at 0.42 µM; in the assay with HT-29, 1.36 µM; in the assay with MCF7, 0.78 µM; with MDA-MB-468, 1.77 µM.

Source of the values: ChEMBL document CHEMBL1145965, “4-Substituted 4-hydroxycyclohexa-2,5-dien-1-ones with selective activities against colon and renal cancer cell lines” (J Med Chem, 2003).
